Calls of active or inactive are those of the source. The rule behind the calls is not given here.
Experiments:
Hepatitis C virus [1] = test: Inhibition of RNA copy numbers in HCV 1b-N replicon cells with NS5B M414T mutant at EC50 after 4 days; assay type: functional, Hepacivirus hominis, genotype 1b strain N; parameters: scale not given: the % may be the effect or the level left
Procedure, shortened: (§1)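 1b-N replicon cells treated with compound for 4 days, with a no-compound control. Total RNA was extracted and HCV RNA copy number quantified by TaqMan real-time RT-PCR, normalised per 1 pg total RNA.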

Hepatitis C virus [2] = test: Inhibition of RNA copy numbers in HCV 1b-N replicon cells with NS5B M414T mutant at 10 times EC50 after 4 days; assay type: functional, Hepacivirus hominis, genotype 1b strain N; parameters: scale not given: the % may be the effect or the level left; procedure, shortened: as §1
Hepatitis C virus [3] = test: Inhibition of RNA copy numbers in HCV 1b-N replicon cells with NS5B M414T mutant at 100 times EC50 after 4 days; assay type: functional, Hepacivirus hominis, genotype 1b strain N; parameters: scale not given: the % may be the effect or the level left; procedure, shortened: as §1
Hepatitis C virus [4] = test: Antiviral activity against HCV 1b-N; assay type: functional, organism-based, Hepacivirus hominis; settings: genotype 1b strain N
Procedure, shortened: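 1b-N subgenomic replicon cells, grown in DMEM with 10% FBS, blasticidin and G418, seeded at 4,000 cells/well with eight serial compound dilutions. Replicon RNA copy number was quantified by TaqMan real-time RT-PCR, and EC50 was taken as the concentration giving 50% inhibition of copy number.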

Hepatitis C virus [5] = test: Decrease in NS5B M414T mutant in HCV 1b-N replicon cells treated with 70 nM assessed as mutant level after drug withdrawal on day 4 and measured at day 18 and 28; assay type: functional, Hepacivirus hominis, genotype 1b strain N; parameters: scale not given: the % may be the effect or the level left
Procedure, shortened: (§2)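 Replicon cells, 2 × 10⁵ per 10-cm dish, received inhibitor for 4 days, then drug was removed and culture continued to day 28, splitting 1:10 at 90% confluence. Cells were trypsinised and PBS-washed before RNA extraction. %M414T was measured by RT, first-round PCR, then allele-specific SYBR green real-time PCR as 100 × M414T/(M414T + wild-type copies), mean of three experiments.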

Hepatitis C virus [6] = test: Decrease in NS5B M414T mutant in HCV 1b-N replicon cells treated with 70 nM assessed as mutant level after drug withdrawal on day 4 and measured at day 10; assay type: functional, Hepacivirus hominis, genotype 1b strain N; parameters: scale not given: the % may be the effect or the level left; procedure, shortened: as §2
Hepatitis C virus [7] = test: Increase in NS5B M414T mutant levels in HCV 1b-N replicon cells at 7000 nM after 3 days relative to baseline; assay type: functional, Hepacivirus hominis, genotype 1b strain N
Procedure, shortened: (§3)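 1b-N replicon cells, 2 × 10⁴ per well, were exposed to inhibitor for up to 4 days, PBS-washed, and total RNA extracted. RNA was reverse transcribed at 50°C for 50 min, then NS5B was amplified by first-round PCR for 25 cycles. Allele-specific SYBR green real-time PCR used M414-wild-type or T-specific antisense primers. %M414T = 100 × M414T/(M414T + wild-type copies), mean of three experiments.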

Hepatitis C virus [8] = test: Increase in NS5B M414T mutant levels in HCV 1b-N replicon cells at 700 nM after 3 days relative to baseline; assay type: functional, Hepacivirus hominis, genotype 1b strain N; procedure, shortened: as §3
Hepatitis C virus [9] = test: Increase in NS5B M414T mutant levels in HCV 1b-N replicon cells at 70 nM after 3 days relative to baseline; assay type: functional, Hepacivirus hominis, genotype 1b strain N; procedure, shortened: as §3
Hepatitis C virus [10] = test: Increase in NS5B M414T mutant levels in HCV 1b-N replicon cells at 7000 nM after 2 days relative to baseline; assay type: functional, Hepacivirus hominis, genotype 1b strain N; procedure, shortened: as §3
Hepatitis C virus [11] = test: Increase in NS5B M414T mutant levels in HCV 1b-N replicon cells at 700 nM after 2 days relative to baseline; assay type: functional, Hepacivirus hominis, genotype 1b strain N; procedure, shortened: as §3
Hepatitis C virus [12] = test: Increase in NS5B M414T mutant levels in HCV 1b-N replicon cells at 70 nM after 2 days relative to baseline; assay type: functional, Hepacivirus hominis, genotype 1b strain N; procedure, shortened: as §3
Hepatitis C virus [13] = test: Increase in NS5B M414T mutant levels in HCV 1b-N replicon cells at 700 nM after 4 days relative to baseline; assay type: functional, Hepacivirus hominis, genotype 1b strain N; procedure, shortened: as §3
Hepatitis C virus [14] = test: Increase in NS5B M414T mutant levels in HCV 1b-N replicon cells at 7000 nM after 4 days relative to baseline; assay type: functional, Hepacivirus hominis, genotype 1b strain N; procedure, shortened: as §3
Hepatitis C virus [15] = test: Increase in NS5B M414T mutant levels in HCV 1b-N replicon cells at 70 nM after 4 days relative to baseline; assay type: functional, Hepacivirus hominis, genotype 1b strain N; procedure, shortened: as §3
Hepatitis C virus [16] = test: Decrease in NS5B M414T mutant in HCV 1b-N replicon cells treated with 700 nM assessed as mutant level after drug withdrawal on day 4 and measured at day 10; assay type: functional, Hepacivirus hominis, genotype 1b strain N; parameters: scale not given: the % may be the effect or the level left; procedure, shortened: as §2
Hepatitis C virus [17] = test: Decrease in NS5B M414T mutant in HCV 1b-N replicon cells treated with 700 nM assessed as mutant level after drug withdrawal on day 4 and measured upto day 28; assay type: functional, organism-based; settings: Hepacivirus hominis; genotype 1b strain N; procedure, shortened: as §2
Hepatitis C virus [18] = test: Decrease in NS5B M414T mutant in HCV 1b-N replicon cells treated with 7000 nM assessed as mutant level after drug withdrawal on day 4 and measured upto day 28; assay type: functional, organism-based; settings: Hepacivirus hominis; genotype 1b strain N; procedure, shortened: as §2

Row | Compound | Activity (Hepatitis C virus [1]) [%] | Activity (Hepatitis C virus [2]) [%] | Activity (Hepatitis C virus [3]) [%] | EC50 (Hepatitis C virus [4]) [µM] | Activity (Hepatitis C virus [5]) [%] | Activity (Hepatitis C virus [6]) [%] | Activity (Hepatitis C virus [7]) [%] | Activity (Hepatitis C virus [8]) [%] | Activity (Hepatitis C virus [9]) [%] | Activity (Hepatitis C virus [10]) [%] | Activity (Hepatitis C virus [11]) [%] | Activity (Hepatitis C virus [12]) [%] | Activity (Hepatitis C virus [13]) [%] | Activity (Hepatitis C virus [14]) [%] | Activity (Hepatitis C virus [15]) [%] | Activity (Hepatitis C virus [16]) [%] | Activity (Hepatitis C virus [17]) | Activity (Hepatitis C virus [18])
1 | COc1ccc2c(O[C@@H]3C[C@H]4C(=O)N[C@]5(C(=O)O)C[C@H]5/C=C\CCCCC[C@H](NC(=O)OC5CCCC5)C(=O)N4C3)cc(-c3csc(NC(C)C)n3)nc2c1 [CILUPREVIR] | 37 | 99 | 99 | 0.004 | – | – | – | – | – | – | – | – | – | – | – | – | – | –
2 | NC(=O)COc1ccc2c(c1)S(=O)(=O)N=C(c1c(O)c3ccccc3n(NC3CCC3)c1=O)N2 | 58 | 93 | 99 | 0.07 | 0.3 | 0.9 | 56 | 28 | 2.5 | 12.6 | 4 | 0.8 | 26 | 60 | 2.5 | 4 | inactive | inactive

From ChEMBL document CHEMBL1143825, “Evolution of resistant M414T mutants among hepatitis C virus replicon cells treated with polymerase inhibitor A-782759” (Antimicrob Agents Chemother, 2007)
